Source: PubChem BioAssay
SENP1 inh = human SENP1 catalytic domain inhibitors, primary screen, biochemical, FRET, uHTS; Sentrin-specific protease 1 (Homo sapiens), Q9P0U3; recombinant SENP1 catalytic domain, CyPet-SUMO1-YPet FRET cleavage; inhibition, % at 10 µM; 360,000 tested, 0.21% active; AID 624204, 2012;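 active = inhibition at least 30% at 10 µM, raw YFP signal under a set limit, fluorescence ratio 0.5 to 1.5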;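 also: 0% = enzyme with DMSO and 100% = no enzyme wells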
Target sequence (Q9P0U3 419-644 limits assumed): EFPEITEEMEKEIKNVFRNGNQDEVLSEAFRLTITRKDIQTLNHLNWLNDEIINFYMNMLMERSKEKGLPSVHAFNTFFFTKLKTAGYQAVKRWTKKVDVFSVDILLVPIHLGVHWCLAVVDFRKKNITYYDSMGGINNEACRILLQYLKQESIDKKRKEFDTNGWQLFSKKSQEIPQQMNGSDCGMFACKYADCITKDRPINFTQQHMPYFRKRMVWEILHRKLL
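Material – human SENP1 catalytic domain · Input – SENP1 enzyme, 20 pM final · Compound dosing – single concentration of 10 µM compound, 0.5% DMSO final · Timing – enzyme reaction for 50 min at room temperature, dark · Measured by – FRET fluorescence in CFP and YFP emission channels · Control set – no-enzyme wells low, DMSO-plus-enzyme wells high control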
JMJD2C inh = inhibitors of GASC-1 histone demethylase, primary screen, biochemical, fluorescence, DELFIA europium. Lysine-specific demethylase 4C (Homo sapiens), Q9H3R0. GST-JMJD2C(1-420) H3K9me3 demethylation. inhibition, % at 2.35 µM. 330,000 tested, 0.069% active;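 active = more than half of a compound's replicate wells show inhibition beyond 50%, single wells judged on their own value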;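 also: signal counts dimethyl H3K9 product captured on neutravidin plate; 0% = median of DMSO wells and 100% = 0.3 times that DMSO median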
Target sequence (Q9H3R0 1-420 limits assumed): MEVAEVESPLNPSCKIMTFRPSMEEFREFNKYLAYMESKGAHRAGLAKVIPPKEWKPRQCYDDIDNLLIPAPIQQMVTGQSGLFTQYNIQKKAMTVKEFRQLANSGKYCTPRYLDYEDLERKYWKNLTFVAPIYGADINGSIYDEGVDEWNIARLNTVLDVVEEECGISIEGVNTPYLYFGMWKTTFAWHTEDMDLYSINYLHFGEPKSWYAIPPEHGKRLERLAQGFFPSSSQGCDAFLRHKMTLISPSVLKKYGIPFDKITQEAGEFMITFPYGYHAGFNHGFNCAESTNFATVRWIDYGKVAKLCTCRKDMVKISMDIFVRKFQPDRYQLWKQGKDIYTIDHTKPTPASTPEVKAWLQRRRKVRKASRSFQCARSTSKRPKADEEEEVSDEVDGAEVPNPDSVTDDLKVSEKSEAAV
FAS TE block = FAS thioesterase domain inhibitors, primary screen, biochemical, fluorescence intensity, uHTS. Fatty acid synthase (Homo sapiens), P49327. recombinant FAS-TE, OMFH fluorogenic substrate, fluorescence endpoint. inhibition, % at 15 µM. 360,000 tested, 0.67% active. AID 602261, 2012;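 active = compounds whose normalised, plate-corrected inhibition of enzyme fluorescence in the single-dose primary screen is 50% or more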;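 also: 0% = DMSO with enzyme and 100% = substrate without enzyme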
Arr AP2 block = inhibitors of beta-arrestin/AP2 binding, primary screen, biochemical, GPCR trafficking, flow cytometry; beta-arrestin 1 C-terminal peptide binding to AP2 beta2-adaptin appendage (human); FITC-arrestin peptide / GST-AP2 beads; AP2 beta2 appendage carries R879A mutation; inhibition, % at 10 µM; 340,000 tested, 0.31% active;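 active = inhibition above a set limit, near 3 SD of compounds lacking own fluorescence, cut at about 54% in these data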;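 also: plate controls were DMSO wells for no effect and 5 µM unlabelled arrestin peptide for full effect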
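System: GST-AP2 R879A glutathione beads | Also added: FITC-arrestin peptide, 50 nM | Times: 12 min plus 1 h, RT | Signal: Bead flow cytometry, FITC channel | Buffer or medium: PBS with 0.05% Tween 20 and 0.1% BSA | Read-out basis: Percent drop in bead-associated FITC signal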
SENP1 conf = human SENP1 catalytic domain inhibitors, confirmation, biochemical, FRET endpoint, single concentration; shares compounds with SENP1 inh; inhibition, % at 10 µM; 520 tested, 34% active; AID 651678, 2012; recombinant SENP1, CyPet-SUMO1-YPet FRET cleavage; in the data active = inhibition mostly above about 35%, no sharp cut-off; inactive = mostly below about 32%;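 also: 0% = enzyme with DMSO and 100% = no enzyme control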
SENP1 kinetic = human SENP1 catalytic domain inhibitors, confirmation, biochemical, kinetic FRET, single concentration; recombinant SENP1, CyPet-SUMO1-YPet FRET kinetic cleavage; shares compounds with SENP1 inh; 520 tested, 26% active; inhibition, % at 10 µM; AID 651690, 2012; in the data active = inhibition mostly above about 32%, no sharp cut-off; inactive = mostly below about 29%;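 also: 0% = DMSO with enzyme and 100% = no enzyme substrate only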
* = called active by the depositor; ? = inconclusive; nt = no result given. An excerpt weighted towards active compounds, which were near 1.1% of everything screened.

SMILES	SENP1 inh	JMJD2C inh	FAS TE block	Arr AP2 block	SENP1 conf	SENP1 kinetic
CN(N=Cc1cccc2cccnc12)c1ccc([N+](=O)[O-])cc1[N+](=O)[O-]	31*	nt	-12	-20	35*	22
CCOc1ccc(N2CC(NS(=O)(=O)c3cccs3)CC2=O)cc1 (stereo not given)	3	19	-4	-10	nt	nt
CC(=O)Nc1cc(-c2ccc(N3CCN(C)CC3)cc2)cn2c(-c3cccc(C(C)=O)c3)cnc12	37*	nt	-3	nt	20	13
CC(=NNc1ccc([N+](=O)[O-])cn1)c1ccc(N)cc1	41*	nt	6	35	22	13
CNC[C@@H]1Oc2c(NC(=O)Nc3ccc(F)cc3)cccc2C(=O)N([C@H](C)CO)C[C@@H]1C	0	-25	-8	10	nt	nt
CC1=Nc2ccccc2N=C(N)C1c1ccccc1 (stereo not given)	36*	2	-7	39	12	9
C=C(C)Cn1c2ccc(NC(=O)CCc3cccc(Cl)c3)cc2c(=O)n1C	2	nt	-3	nt	nt	nt
CC(Oc1cccc(Cl)c1)C(=O)Nc1ccncc1 (stereo not given)	0	8	-4	21	nt	nt
Cc1ccc(SCCNC(=O)/C=C/c2cccc([N+](=O)[O-])c2)cc1	0	2	46	16	nt	nt
Brc1ccccc1/C=N/Nc1ccccn1	44*	-6	1	-1	-4	-2
COC(=O)[C@]1(Cc2ccccc2)N[C@H](CN(C)C(=O)Nc2ccc(Cl)cc2)[C@@H]2C(=O)N(Cc3ccccc3)C(=O)[C@@H]21	1	0	44	4	nt	nt
O=C(NCc1ccccc1)N1CCOCC1	1	7	-4	15	nt	nt
COc1ccc2c(C)c(Cl)c(=O)oc2c1	-3	10	3	-7	nt	nt
O=C(Cc1n[nH]c(=O)[nH]c1=O)N/N=C/c1c(O)ccc2ccccc12	39*	-2	-4	4	-18	21
Cc1cc2oc(C(=O)N3CCN(Cc4ccccc4)CC3)c(C)c2cc1C	-1	3	27	-13	nt	nt
CN1CCN(C(=O)C2CCN(S(=O)(=O)c3ccccc3[N+](=O)[O-])CC2)CC1	5	-8	-4	35	nt	nt
CCOC(=O)N1CCN(C2CCCN(C(=O)c3ccccc3SC)C2)CC1 (stereo not given)	-3	-7	-5	6	nt	nt
N#Cc1c(C(F)(F)F)cc(-c2ccc(Cl)c(Cl)c2)nc1SCCN1CCOCC1	38*	-7	20	13	26	23
Cc1ccc(/C=C/C(=O)O)cc1S(=O)(=O)Nc1ccccc1C(=O)O	5	-8	-1	8	nt	nt
O=C1C2C(c3ccccc3)C=CC(c3ccccc3)C2C(=O)N1c1ccccn1 (stereo not given)	41*	0	5	9	54*	46*
COC(=O)/C=C1\S/C(=N/NC(=O)c2ccc(OC)cc2)NC1=O	54*	5	0	3	7	8
CC1CCCC(NC(=O)c2ccc(CNc3c(N4CCCC4)c(=O)c3=O)cc2)C1C (stereo not given)	3	-24	-2	32	nt	nt
COc1cc(/C=C2/SC(=S)N(CC(=O)O)C2=O)ccc1OC(=O)c1ccco1	32*	9	0	5	84*	65*
CCOC(=O)CSc1nc2cc(C)ccc2cc1C#N	55*	-5	24	-9	5	15
Cc1ccc(NC(=O)c2ccc(NCc3ccco3)c([N+](=O)[O-])c2)cc1Cl	37*	10	-12	7	24	17
SMILES	SENP1 inh	JMJD2C inh	FAS TE block	Arr AP2 block	SENP1 conf	SENP1 kinetic
Cc1ccc2n(n1)c(=O)c(Cc1ccccc1)c([O-])[n+]2-c1ccccc1	35*	5	-7	6	53*	35*
O=C(N1CCOCC1)N1CCC(n2nnc3cc(F)ccc32)CC1	30*	7	-9	5	29	14
CC(=O)Nc1ccc(S(=O)(=O)N2CCc3cc4c(cc3C2)OCCCO4)cc1	0	23	1	2	nt	nt
Cc1cnc(C(=O)Nc2ccccc2-c2ccc(C)o2)cn1	40*	?	1	2	-12	-2
CC(=O)Nc1cc(-c2ccc(N3CCN(C)CC3)cc2)cn2c(-c3ccc(F)c(Cl)c3)cnc12	42*	nt	13	nt	20	22
COc1cc(S(=O)(=O)n2ccc(C)n2)ccc1Cl	-3	5	0	3	nt	nt
CC1Nc2ccc(C(=O)NC3CCCCC3)cc2NC1=O (stereo not given)	41*	3	-18	6	17	16
Cc1cc2cc(C#N)c(SCC(=O)Nc3nonc3C)nc2cc1C	65*	14	-6	-5	16	17
Cc1ccccc1COC(=O)CN1C(=O)NC2(CCCC2)C1=O	-1	0	-4	0	nt	nt
Oc1ccc(O)c(/C(=N/Nc2ccccc2)c2ccccc2)c1	nt	-4	nt	nt	nt	nt
COc1ccccc1N1CCN(C2CCCC(C)C2)CC1 (stereo not given)	0	-16	-8	-1	nt	nt
N#CC1=C(N2CCCCC2)c2cc3c(n2C1=O)CCCC3	51*	4	9	30	23	11
CN1CCN(S(=O)(=O)c2ccc3c(c2)oc(=O)n3C)CC1	33*	-4	-23	-4	1	9
CCC(N)C12CC3CC(CC(O)(C3)C1)C2 (stereo not given)	0	8	-2	19	nt	nt
CCn1cc(C(=O)O)c(=O)c2cc(F)c(N/N=C/c3ccccc3[N+](=O)[O-])cc21	34*	-6	-2	29	-4	0
Clc1cccc(Cl)c1C[n+]1ccc2ccccc2c1	68*	4	-8	6	7	13
Cc1ccc2cc(/C=C(\C#N)C(N)=O)c(N3CCCCC3)nc2c1	75*	2	22	-7	50*	39*
O=C(Cn1cnc2c(cnn2-c2ccccc2Cl)c1=O)N1CCc2ccccc21	-1	-4	3	1	nt	nt
CC(=O)NCCn1c(SCc2cc(F)ccc2F)nc2ccccc2c1=O	1	-3	0	-5	nt	nt
CCOC(=O)C1(C)NC(c2cccs2)C2C(=O)N(c3ccc(C)cc3)C(=O)C21 (stereo not given)	1	14	0	13	nt	nt
COc1ccc(NC(=O)CCC(=O)c2ccc(-c3ccccc3)cc2)cc1	40*	1	-21	-3	-1	-6
CC(C)(C)c1ccc(C(=O)Nc2cccc([N+](=O)[O-])c2)cc1	0	0	46	-9	nt	nt
COC(=O)c1ccc(-c2nc(O)c(C)s2)cc1	41*	1	-10	-13	87*	56*
O=S(=O)(c1ccc(Br)s1)N1CCN(c2ccccc2)CC1	4	-7	16	4	nt	nt
